Assay results reported in ChEMBL document CHEMBL4196059, “Design, synthesis, and biological evaluation of stable β6.3-Helices: Discovery of non-hemolytic antibacterial peptides” (Eur J Med Chem, 2018).
The source made the active and inactive calls. No cut-off for these calls is given here.

Key:
Staphylococcus aureus = experiment: Growth inhibition of methicillin-resistant Staphylococcus aureus ATCC 43300 at 32 ug/ml after 18 hrs; format: functional; details: ATCC 43300, 18 h, read-out: GI
Procedure, shortened: (§1)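 Mid-log cultures in cation-adjusted Mueller Hinton broth were added at 5×10^5 CFU/mL to wells at a final compound concentration of 32 μg/mL. Plates stood at 37 °C for 18 h. Growth was read by OD600, and % inhibition was computed against media-only and untreated-bacteria controls.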

Escherichia coli = experiment: Growth inhibition of Escherichia coli ATCC 25922 at 32 ug/ml after 18 hrs; format: functional; details: ATCC 25922, 18 h, read-out: GI
Procedure, shortened: (§2)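 Mid-log cultures were prepared as above and seeded at 5×10^5 CFU/mL with compound at a final 32 μg/mL, then held static at 37 °C for 18 h. Growth was read as OD600. Percent inhibition was calculated against media-only and bacteria-only controls on the same plate.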

Klebsiella pneumoniae = experiment: Growth inhibition of multidrug-resistant Klebsiella pneumoniae ATCC 700603 at 32 ug/ml after 18 hrs; format: functional; details: ATCC 700603, 18 h, read-out: GI; procedure, shortened: as §1
Pseudomonas aeruginosa = experiment: Growth inhibition of Pseudomonas aeruginosa ATCC 27853 at 32 ug/ml after 18 hrs; format: functional; details: ATCC 27853, 18 h, read-out: GI; procedure, shortened: as §2
Acinetobacter baumannii = experiment: Growth inhibition of Acinetobacter baumannii ATCC 19606 at 32 ug/ml after 18 hrs; format: functional; details: ATCC 19606 = CIP 70.34 = JCM 6841, 18 h, read-out: GI; procedure, shortened: as §2
Cryptococcus neoformans = experiment: Growth inhibition of Cryptococcus neoformans H99 ATCC 208821 at 32 ug/ml after 24 hrs by resazurin dye-based microspectrophotometric assay; format: functional; details: var. grubii H99 ATCC 208821, 24 h, read-out: GI
Procedure, shortened: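 Yeasts were grown 3 days on YPD agar at 30 °C, suspended from five colonies and diluted in YNB broth to a final 2.5×10^3 CFU/mL. Compound at a final 32 μg/mL; incubated 24 h at 35 °C without shaking. C. albicans was read at OD530. C. neoformans was read as OD600–570 after resazurin (0.001% final) and a further 2 h at 35 °C. Fluconazole was the standard.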

Candida albicans = experiment: Growth inhibition of Candida albicans ATCC 90028 at 32 ug/ml after 24 hrs by OD530 light-scattering microspectrophotometric method; details: ATCC 90028, 24 h, read-out: GI
Erythrocyte = experiment: Hemolytic activity against human RBC after 1 hr by Drabkin's assay; format: ADME, cell-based
Lipid bilayer = experiment: Induction of pore formation in POPC vesicles at 20 uM after 3 hrs by carboxyfluorescein dye leakage assay; details: in the assay text read “after 3 mins” for “after 3 hrs”
Procedure, shortened: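 POPC or DOPC liposomes were hydrated in 10 mM HEPES, 100 mM KCl, pH 7.4, containing 50 mM carboxyfluorescein. Size was checked by dynamic light scattering, and vesicles were used at 2.2×10^10 per mL. Peptide at 20 μM was equilibrated with vesicles for 3 min, and dye leakage was measured.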

[1] = Hemolytic activity against human RBC at 50 uM after 1 hr by Drabkin's assay relative to control; format: ADME, cell-based, Erythrocyte; details: human red blood cells (erythrocytes), read-out: Activity
[2] = Hemolytic activity against human RBC at 25 uM after 1 hr by Drabkin's assay relative to control; format: ADME, cell-based, Erythrocyte; details: human red blood cells (erythrocytes), read-out: Activity
[3] = Hemolytic activity against human RBC at 12.5 uM after 1 hr by Drabkin's assay relative to control; format: ADME, cell-based, Erythrocyte; details: human red blood cells (erythrocytes), read-out: Activity
[4] = Hemolytic activity against human RBC at 6.25 uM after 1 hr by Drabkin's assay relative to control; format: ADME, cell-based, Erythrocyte; details: human red blood cells (erythrocytes), read-out: Activity
[5] = Hemolytic activity against human RBC at 3.125 uM after 1 hr by Drabkin's assay relative to control; format: ADME, cell-based, Erythrocyte; details: human red blood cells (erythrocytes), read-out: Activity
[6] = Hemolytic activity against human RBC at 1.56 uM after 1 hr by Drabkin's assay relative to control; format: ADME, cell-based, Erythrocyte; details: human red blood cells (erythrocytes), read-out: Activity
[7] = Hemolytic activity against human RBC at 0.78 uM after 1 hr by Drabkin's assay relative to control; format: ADME, cell-based, Erythrocyte; details: human red blood cells (erythrocytes), read-out: Activity
[8] = Hemolytic activity against human RBC at 0.39 uM after 1 hr by Drabkin's assay relative to control; format: ADME, cell-based, Erythrocyte; details: human red blood cells (erythrocytes), read-out: Activity
[9] = Hemolytic activity against human RBC at 100 uM after 1 hr by Drabkin's assay relative to control; format: ADME, cell-based, Erythrocyte; details: human red blood cells (erythrocytes), read-out: Activity

## CN1CCCN1C(=O)[C@@H]1CCCN1C(=O)N1CCCN1C(=O)[C@@H]1CCCN1C(=O)N1CCCN1C(=O)[C@@H]1CCCN1C(=O)N1CCCN1C(=O)[C@@H]1CCCN1C(=O)N1CCCN1C(=O)[C@@H]1CCCN1C(=O)N1CCCN1C(=O)[C@@H]1CCCN1C(=O)N1CCCN1C(=O)[C@@H]1CCCN1C(=O)N1CCCN1C(=O)[C@@H]1CCCN1C(=O)N1CCCN1C(=O)OCc1ccccc1
Staphylococcus aureus
  inhibition of growth at 32 µg/mL: 25.1%
Escherichia coli
  inhibition of growth at 32 µg/mL: 3.93%
Klebsiella pneumoniae
  inhibition of growth at 32 µg/mL: 3.93%
Pseudomonas aeruginosa
  inhibition of growth at 32 µg/mL: -3.91%
Acinetobacter baumannii
  inhibition of growth at 32 µg/mL: -6.74%
Cryptococcus neoformans
  inhibition of growth at 32 µg/mL: -5.68%
Candida albicans
  inhibition of growth at 32 µg/mL: 3.49%

## CC(C)(C)OC(=O)[C@@H]1CCCN1C(=O)N1CCCN1C(=O)[C@@H]1CCCN1C(=O)N1CCCN1C(=O)[C@@H]1CCCN1C(=O)N1CCCN1C(=O)[C@@H]1CCCN1C(=O)N1CCCN1
Erythrocyte
  Activity: Dose-dependent effect
Staphylococcus aureus
  inhibition of growth at 32 µg/mL: 5.04%
Escherichia coli
  inhibition of growth at 32 µg/mL: 4.06%
Klebsiella pneumoniae
  inhibition of growth at 32 µg/mL: 4.07%
Pseudomonas aeruginosa
  inhibition of growth at 32 µg/mL: 4.45%
Acinetobacter baumannii
  inhibition of growth at 32 µg/mL: -8.79%
Cryptococcus neoformans
  inhibition of growth at 32 µg/mL: -4.84%
Lipid bilayer
  Activity: inactive
Candida albicans
  inhibition of growth at 32 µg/mL: 4.64%

## O=CN1CCCN1C(=O)N1CCC[C@H]1C(=O)N1CCCN1C(=O)N1CCC[C@H]1C(=O)N1CCCN1C(=O)N1CCC[C@H]1C(=O)N1CCCN1C(=O)N1CCC[C@H]1C(=O)N1CCCN1C(=O)N1CCC[C@H]1C(=O)NCCO
[1]
  hemolysis at 1 h, 50 µM: -0.361%
[2]
  hemolysis at 1 h, 25 µM: 0%
[3]
  hemolysis at 1 h, 12.5 µM: -0.913%
[4]
  hemolysis at 1 h, 6.25 µM: -0.361%
[5]
  hemolysis at 1 h, 3.125 µM: 0.02%
[6]
  hemolysis at 1 h, 1.56 µM: -0.452%
[7]
  hemolysis at 1 h, 0.78 µM: 0.08%
[8]
  hemolysis at 1 h, 0.39 µM: 0.361%
[9]
  hemolysis at 1 h, 100 µM: -0.251%
Erythrocyte
  Activity: Dose-dependent effect
Lipid bilayer
  Activity: inactive

## CC(C)(C)OC(=O)N1CCC[C@H]1C(=O)N1CCCN1C(=O)N1CCC[C@H]1C(=O)N1CCCN1C(=O)N1CCC[C@H]1C(=O)N1CCCN1C(=O)N1CCC[C@H]1C(=O)N1CCCN1C(=O)OCc1ccccc1
[1]
  hemolysis at 1 h, 50 µM: -0.379%
[2]
  hemolysis at 1 h, 25 µM: 0.227%
[3]
  hemolysis at 1 h, 12.5 µM: 0.038%
[4]
  hemolysis at 1 h, 6.25 µM: -0.152%
[5]
  hemolysis at 1 h, 3.125 µM: 0.038%
[6]
  hemolysis at 1 h, 1.56 µM: 0.189%
[7]
  hemolysis at 1 h, 0.78 µM: 0.189%
[8]
  hemolysis at 1 h, 0.39 µM: 0.227%
[9]
  hemolysis at 1 h, 100 µM: 0%
Erythrocyte
  Activity: Dose-dependent effect

## O=CN1CCCN1C(=O)N1CCC[C@H]1C(=O)N1CCCN1C(=O)N1CCC[C@H]1C(=O)N1CCCN1C(=O)N1CCC[C@H]1C(=O)N1CCCN1C(=O)N1CCC[C@H]1C(=O)N1CCCN1C(=O)N1CCC[C@H]1C(=O)N1CCCN1C(=O)N1CCC[C@H]1C(=O)N1CCCN1C(=O)N1CCC[C@H]1C(=O)NCCO
[1]
  hemolysis at 1 h, 50 µM: 0.4%
[2]
  hemolysis at 1 h, 25 µM: 0.41%
[3]
  hemolysis at 1 h, 12.5 µM: -0.045%
[4]
  hemolysis at 1 h, 6.25 µM: -0.29%
[5]
  hemolysis at 1 h, 3.125 µM: -0.045%
[6]
  hemolysis at 1 h, 1.56 µM: -0.049%
[7]
  hemolysis at 1 h, 0.78 µM: 0.072%
[8]
  hemolysis at 1 h, 0.39 µM: 0.023%
[9]
  hemolysis at 1 h, 100 µM: 1.4%
Erythrocyte
  Activity: Dose-dependent effect
Staphylococcus aureus
  inhibition of growth at 32 µg/mL: 13.7%
Escherichia coli
  inhibition of growth at 32 µg/mL: 5.64%
Klebsiella pneumoniae
  inhibition of growth at 32 µg/mL: 5.64%
Pseudomonas aeruginosa
  inhibition of growth at 32 µg/mL: -5.12%
Acinetobacter baumannii
  inhibition of growth at 32 µg/mL: 6.14%
Cryptococcus neoformans
  inhibition of growth at 32 µg/mL: -8.29%
Lipid bilayer
  Activity: inactive
Candida albicans
  inhibition of growth at 32 µg/mL: 3.52%

## Cl.O=C(OCc1ccccc1)N1CCCN1C(=O)[C@@H]1CCCN1C(=O)N1CCCN1C(=O)[C@@H]1CCCN1C(=O)N1CCCN1C(=O)[C@@H]1CCCN1C(=O)N1CCCN1C(=O)[C@@H]1CCCN1
[1]
  hemolysis at 1 h, 50 µM: -0.013%
[9]
  hemolysis at 1 h, 100 µM: 0.045%
Erythrocyte
  Activity: Dose-dependent effect
Staphylococcus aureus
  inhibition of growth at 32 µg/mL: 23.8%
Escherichia coli
  inhibition of growth at 32 µg/mL: 0.27%
Klebsiella pneumoniae
  inhibition of growth at 32 µg/mL: 0.27%
Pseudomonas aeruginosa
  inhibition of growth at 32 µg/mL: -10.1%
Acinetobacter baumannii
  inhibition of growth at 32 µg/mL: 34.9%
Cryptococcus neoformans
  inhibition of growth at 32 µg/mL: -1.33%
Candida albicans
  inhibition of growth at 32 µg/mL: 4.48%
